Measurements as given in ChEMBL document CHEMBL1149788, “Synthesis and biochemical evaluation of guanidino-alkyl-ribitol derivatives as nucleoside hydrolase inhibitors” (Eur J Med Chem, 2008).

Molecular target: T1, IAG-nucleoside hydrolase (Trypanosoma vivax, UniProt Q9GPQ4)
T1 sequence (Q9GPQ4 whole entry): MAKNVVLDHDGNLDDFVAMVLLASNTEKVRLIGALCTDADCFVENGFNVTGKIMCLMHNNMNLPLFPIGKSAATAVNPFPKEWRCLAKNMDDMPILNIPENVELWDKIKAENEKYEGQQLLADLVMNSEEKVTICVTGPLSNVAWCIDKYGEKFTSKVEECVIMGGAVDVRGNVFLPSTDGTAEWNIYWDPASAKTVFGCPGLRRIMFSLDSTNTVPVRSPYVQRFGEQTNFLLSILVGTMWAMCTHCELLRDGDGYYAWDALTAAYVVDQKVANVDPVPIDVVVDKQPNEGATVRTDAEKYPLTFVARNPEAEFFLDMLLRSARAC
Assay: Inhibition of Trypanosoma vivax IAG-nucleoside hydrolase expressed in Escherichia coli WK6
Procedure, shortened: (§1)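 His6-tagged enzyme purified by Ni-NTA then Superdex-200 gel filtration; concentration per monomer from ε280 47752 M⁻¹ cm⁻¹. Initial rates of hydrolysis of fixed p-nitrophenyl-β-D-ribofuranoside at ≥5 inhibitor concentrations, 50 mM phosphate pH 7.0, 35 °C. p-Nitrophenolate release read at 400 nm (ε 12 mM⁻¹ cm⁻¹). Ki from competitive-inhibition fit via Dixon plot (1/vi vs I).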

| Compound | Ki |
| --- | --- |
| N=C(N)c1ccc(CN2C[C@H](O)[C@H](O)[C@H]2CO)cc1 | 6.7 µM |
| NC(N)=NCCN1C[C@H](O)[C@H](O)[C@H]1CO | 286 µM |
| NC(=O)[C@@H]1O[C@H](CO)[C@H](O)[C@@H]1O | 4500 µM |
| NC(N)=NCCC[C@@H]1O[C@H](CO)[C@@H](O)[C@H]1O | 677 µM |
| NC(N)=NCC[C@@H]1O[C@H](CO)[C@@H](O)[C@H]1O | 309 µM |
| N=C(N)Nc1ccc(CN2C[C@H](O)[C@H](O)[C@H]2CO)cc1 | 7 µM |
| OC[C@H]1NC[C@H](O)[C@@H]1O [IMINORIBITOL] | 6.1 µM |
| C[N+](C)(C)C[C@@H]1O[C@H](CO)[C@@H](O)[C@H]1O | 1280 µM |
| OCC1[C@@H](O)[C@@H](O)CN1Cc1ccccc1 (single isomer, unassigned) | 59 µM |
| NC(N)=NC[C@@H]1O[C@H](CO)[C@@H](O)[C@H]1O | 545 µM |
| CC(C[C@@H]1O[C@H](CO)[C@@H](O)[C@H]1O)N=C(N)N (some centres undefined) | 685 µM |
| N=C(N)NCC[C@@H]1N[C@H](CO)[C@@H](O)[C@H]1O | 18 µM |
| N=C(N)NCCCN1C[C@H](O)[C@H](O)[C@H]1CO | 40 µM |

Molecular target: T2, IAG-nucleoside hydrolase (Trypanosoma vivax) (UniProt Q9GPQ4)
T2 sequence (whole entry): T1 sequence (Q9GPQ4 whole entry)
Assay: Binding affinity to Trypanosoma vivax IAG-nucleoside hydrolase
Procedure, shortened: as §1

| Compound | Activity |
| --- | --- |
| O[C@@H]1[C@H](O)[C@H](O)CO[C@H]1O | 148 mM |
